Bioassay records (PubChem BioAssay)
Hits are enriched below; roughly 2.9% of the tested compounds scored in any of these assays.
Tn6 DDE FP: DD(E)-Tn6 binding inhibition, primary FP screen. AID 720509. inhibition, % at 8.3 µM. actives 0.21% (n = 370,000). P02675. Fibrin DD(E) TRITC-Tn6 fluorescence polarization displacement;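 active = inhibition above a per-campaign cutoff: mean of compounds within control limits plus 3 SD, cut at about 15% in these data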;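 also: 0% = median of all compound wells on the plate and 100% = blocking peptide control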
Target sequence (P02675 whole entry, looked up): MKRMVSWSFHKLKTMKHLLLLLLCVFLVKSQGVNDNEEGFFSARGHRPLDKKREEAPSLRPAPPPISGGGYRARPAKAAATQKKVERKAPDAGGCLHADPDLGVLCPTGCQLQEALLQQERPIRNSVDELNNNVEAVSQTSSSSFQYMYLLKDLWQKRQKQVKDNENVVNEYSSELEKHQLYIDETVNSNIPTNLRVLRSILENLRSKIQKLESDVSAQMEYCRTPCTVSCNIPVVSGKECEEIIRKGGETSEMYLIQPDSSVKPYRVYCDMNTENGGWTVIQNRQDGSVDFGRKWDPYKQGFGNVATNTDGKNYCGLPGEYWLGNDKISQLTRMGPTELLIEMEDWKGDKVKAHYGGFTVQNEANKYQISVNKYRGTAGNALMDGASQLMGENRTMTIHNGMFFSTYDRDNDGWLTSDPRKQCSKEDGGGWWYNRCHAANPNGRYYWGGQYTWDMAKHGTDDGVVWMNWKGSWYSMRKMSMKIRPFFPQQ
CRFBP-R2 agonist: CRF-BP/CRF-R2 complex agonism | HEK293 CRF-R2/CRF-BP, calcium dye fluorescence (FLIPR); percent of saturating CRF peptide response | activation, % at 13.2 µM | actives 0.46% (n = 350,000) | AID 588473;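 active = activation of at least 50%, plus an integration ratio under a set limit after plate pattern correction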;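 also: plate controls were neutral control wells without compound for no effect and CRF at EC100 for full effect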
NRP1-CendR mod: NRP-1/CendR interaction modulation. actives 0.85% (n = 360,000). AID 602438. FAM-RPARPAR peptide binding to NRP-1, fluorescence polarization. inhibition, % at 25 µM. O14786;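 active = inhibition or corrected inhibition above about 18%, plus a signal ratio from 0.5 to 1.5, limit read from the data, passing the limit was not always enough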
Tn7 DDE FP: DD(E)-Tn7 binding inhibition, primary FP screen; P02675; FP displacement of FITC-Tn7 peptide from fibrin DD(E); 0% = median of compound wells per plate; inhibition, % at 8.3 µM; actives 0.13% (n = 370,000); AID 720508;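 active = inhibition above the mean of compounds falling within the control limits plus 3 SD of them, cut at about 14% in these data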;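 also: 0% = plate median of compound wells and 100% = 10 µM Aha-Tn7 peptide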
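Assay system: human fibrin DD(E) protein / Input: 2 µM fibrin DD(E) / Benchmarks: high control of 10 µM Aha-Tn7 peptide / Measured by: fluorescence polarization of the labelled Tn7 tracer / Medium: Tris buffer with calcium and detergent, pH 7.8 / Timing: 10 min compound pre-incubation, 3 h probe incubation at room temperature / Repeats: one replicate per compound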
proKLK7 act: activates the human kallikrein-7 zymogen; P49862; purified proKLK7, EDANS-DABCYL substrate fluorescence; 100% is mature enzyme control, 0% vehicle; activation, % at 7 µM; actives 0.9% (n = 370,000);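 active = activation above the mean of all tested compounds plus 3 SD, computed per campaign excluding outliers beyond control limits, cut at about 13% in these data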
Target sequence (P49862 whole entry, looked up): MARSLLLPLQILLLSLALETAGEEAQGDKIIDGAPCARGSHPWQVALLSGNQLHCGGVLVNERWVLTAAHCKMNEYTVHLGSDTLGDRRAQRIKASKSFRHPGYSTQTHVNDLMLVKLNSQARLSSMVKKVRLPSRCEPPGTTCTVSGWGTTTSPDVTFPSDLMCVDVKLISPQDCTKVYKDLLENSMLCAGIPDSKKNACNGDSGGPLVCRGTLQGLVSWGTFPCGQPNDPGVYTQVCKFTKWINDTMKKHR
CRFR2-BP antag: CRF-BP/CRF-R2 complex antagonism | HEK293 CRF-R2/CRF-BP, CRF-induced calcium fluorescence | inhibition, % at 11.8 µM | actives 0.59% (n = 350,000);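 active = inhibition of the ligand-induced calcium signal above about 50% at the single tested concentration, limit read from the data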
The depositor's hits bear a star; / = not tested or not shown.

SMILES | Tn6 DDE FP | CRFBP-R2 agonist | NRP1-CendR mod | Tn7 DDE FP | proKLK7 act | CRFR2-BP antag
O=c1oc2cc(OCc3c(F)cccc3Cl)ccc2cc1-c1ccccn1 | -0.5 | 1.2 | -1.7 | 1.5 | -5.9 | -22.5
C=CCNC(=O)c1cccc2c1C(=O)c1ccc(N3CCOCC3)cc1S2(=O)=O | 0.5 | 3.7 | -54.1 | -10.5 | 0.7 | 98.0*
c1ccc2c(c1)CCCN2Cc1nnc2n1CCCCC2 | -2.4 | 14.8 | 23.1* | 11.7 | -0.1 | 7.4
CS(=O)(=O)N1CCN(c2ccccc2NC(=O)Cc2ccc(Cl)cc2)CC1 | -3.8 | -0.4 | 27.8* | -1.3 | -0.1 | 6.8
CCC(=O)OCCCN1C(=O)CCC12CCC(C)CC2 (stereo not drawn) | 1.6 | / | / | 1.9 | -0.1 | /
O=C(N[C@@H]1CC[C@H]2SC[C@H](C(=O)O)N2C1=O)OCC1c2ccccc2-c2ccccc21 | -1.4 | / | / | -2.2 | -0.5 | /
CCCCCCCCN1CCS(=O)(=O)N(Cc2ccc(OC)cc2)C(C(=O)OC)C1 (stereo not drawn) | -1.8 | / | / | 9.0 | 0.2 | /
Cc1ccc(C(C#N)c2ccc(C(=O)c3ccc(F)cc3)cc2)cc1 (stereo not drawn) | 8.8 | -1.4 | 33.4* | 2.3 | 0.4 | 5.5
O=C(c1ccc(COc2ccc(Cl)cc2)o1)N1CCN(Cc2ccc3c(c2)OCO3)CC1 | 0.2 | -0.5 | -5.4 | 7.0 | 0.0 | 42.8
CC1CCN(c2ccc3c(c2)S(=O)(=O)c2cccc(C(=O)NCc4ccc(F)cc4)c2C3=O)CC1 | -2.9 | 85.4* | 150.8 | 1.5 | 0.2 | -33.8
O=C(c1ccc(C#Cc2ccccc2)cc1)N1CCC(O)CC1 | 2.1 | / | / | -2.5 | -0.5 | /
Cc1c(Cl)cccc1NC(=S)NCc1cccn1C | 0.4 | 4.0 | 28.3* | -4.0 | 0.5 | 24.9
CC(C)CNC(=O)OCc1cn(Cc2cc(F)cc(F)c2)nn1 | -1.7 | / | / | 1.7 | -0.2 | /
C/C(=N\NC(=O)c1ccc(Br)cc1)C1C(=O)c2ccccc2C1=O | 1.3 | 14.0 | 0.2 | -0.1 | 0.3 | 55.3*
COc1ccc(/C=C2\SC(=S)N(CC(=O)NCCO)C2=O)cc1 | -5.4 | 1.3 | 9.1 | -0.8 | -0.1 | 59.8*
O=C(NC1CCCCC1)c1cc(S(=O)(=O)N2CCCC2)ccc1Cl | -1.9 | -0.7 | 22.2* | -3.0 | 0.3 | -0.2
CCOC(=O)CC[C@H]1CC[C@]2(CCCN(C(=O)C3CCCC3)C2)O1 | -1.3 | / | / | 0.3 | 0.3 | /
CC(C)=C(NC(=O)c1ccccc1)C(=O)N1CCOCC1 | 2.9 | -0.4 | -7.9 | -2.6 | 0.1 | 4.6
O=C(NC(=S)NCC1CCCO1)C(c1ccccc1)c1ccccc1 (stereo not drawn) | -3.0 | 2.5 | 7.9 | -2.8 | -0.8 | 55.5*
OCC1COC(c2ccccc2)=N1 (stereo not drawn) | -5.7 | / | / | 4.6 | 0.2 | /
COC[C@@H]1CCCN1c1ccc2c(c1)OCCCN(C1CC1)S2(=O)=O | -1.8 | / | / | -3.9 | 0.3 | /
Fc1ccc(CNC(=S)NC2CCCCC2)cc1 | 2.6 | -1.5 | 2.4 | -0.7 | 0.4 | 11.0
O=C(CSc1nccn1Cc1ccc(F)cc1)NC1CCCCC1 | 9.1 | -2.5 | 24.8* | 2.6 | -0.2 | 2.4
O=C(NCCc1csc(-c2ccccc2)n1)c1c(F)cccc1F | 6.3 | -5.2 | 3.4 | 2.0 | 0.1 | -14.0
C=CCN1C=C2C(=O)C(C)(OC(=O)c3cnc4ccccc4n3)C(=O)C=C2C=C1/C=C/COC (stereo not drawn) | 1.3 | 1.6 | 31.4* | 3.4 | 0.0 | 5.6
SMILES | Tn6 DDE FP | CRFBP-R2 agonist | NRP1-CendR mod | Tn7 DDE FP | proKLK7 act | CRFR2-BP antag
Cc1nc2ccccc2n1-c1ccccc1 | -3.8 | -2.9 | -5.5 | 1.9 | -1.1 | -5.2
CCN(CC)CCOc1cc2c(nn1)Oc1ccccc1N2C | 8.8 | -0.5 | -6.3 | -0.5 | 16.3* | -4.2
Cc1cc(C(=O)NC(C)C2CCCO2)cs1 (stereo not drawn) | / | 1.3 | 44.0* | / | / | -13.5
COC(=O)C1CN(Cc2ccccc2)CCS(=O)(=O)N1Cc1cn(Cc2ccccc2)nn1 (stereo not drawn) | -4.8 | / | / | -3.7 | 0.6 | /
Oc1[nH]c2ccc(Br)cc2c1N=Nc1ccc(F)cc1 | -1.9 | 36.1 | 143.8 | 1.0 | -0.1 | -47.0
O=C(NCCc1c[nH]c2ccccc12)OCc1cn(Cc2ccc(F)cc2F)nn1 | 2.2 | / | / | 0.4 | 0.0 | /
CC(C)(SC(=S)N1CCCCCC1)C(=O)O | -3.1 | -2.2 | -1.5 | 1.3 | -0.4 | -3.3
CCOC(=O)NC(O)C(=O)c1cccs1 (stereo not drawn) | 5.1 | 0.4 | -5.6 | 2.7 | 0.0 | 64.8*
C#CCOCCOCCOCCNc1nc(N2CCN(C(=O)CCCCCCCCCCNC(=O)[C@H](CCCCN)n3cc(C[C@@H](C)CC)nn3)CC2)nc(N2CCN(C(=O)CCCCCCCCCCNC(=O)[C@H](CCCCN)n3cc(C[C@@H](C)CC)nn3)CC2)n1 | / | 91.5* | 10.0 | / | / | -141.8
CC(=O)N/N=C/c1cc(C)n(-c2ccc(Br)cc2)c1C | 6.4 | -0.9 | 2.4 | 3.2 | 1.0 | -14.4
O=c1c(/C=C(\O)c2ccccc2)nc2ccccc2n1-c1ccccc1 | 0.2 | 155.9* | -40.9 | 1.1 | -28.2 | -79.8
CCc1ccc(N=C2NC(=O)/C(=C/c3cc(OC)c(O)c(OC)c3)S2)cc1 | -7.3 | 5.4 | -117.9 | -17.2 | -0.7 | -24.5
Cc1[nH]n(-c2ccccc2)c(=S)c1C=Nc1cccc([N+](=O)[O-])c1 | -1.4 | -1.2 | 24.5* | 0.9 | 0.2 | 2.2
O=C(NC1CCCCN(Cc2ccc(Cl)cc2)C1=O)c1cccc(F)c1 (stereo not drawn) | 3.1 | / | / | -2.8 | 0.5 | /
O=C(OCc1cn(Cc2ccc(F)c(F)c2)nn1)N1CCOCC1 | -0.6 | / | / | 0.8 | 0.4 | /
CC(C)C[C@@H]1COc2cc(Br)ccc2S(=O)(=O)N1Cc1cn(Cc2ccccc2)nn1 | 1.2 | / | / | -5.3 | 0.7 | /
CN1CCc2cc3c(c4c2[C@H]1[C@H](O)c1ccccc1-4)OCO3 | 7.0 | 8.1 | 46.7* | -1.7 | -2.4 | 25.9
CN(C)CCNC(=O)c1coc(=O)c(Br)c1 | -2.3 | 2.8 | -1.5 | -4.5 | -5.7 | 2.5
CC(=O)Nc1ccc(C2NC(=O)CCC2[N+](=O)[O-])cc1 (stereo not drawn) | 2.9 | -1.3 | 9.2 | 1.8 | 0.1 | 13.4
